Tested on: bEnd.3 cells
Experiment: In vitro cellular uptake in bEnd.3 cells
Assay type: in vitro ADME
Details: for cellular uptake observed by confocal imaging: 10 µM FITC-labelled peptide or free FITC, confocal microscopy
Summary of the method: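 bEnd.3 cells were seeded at 5 × 10^4/cm2 for 24 h, untreated or pretreated with poly-lysine (4 kDa, 20 µM, 1 h). They were exposed to 10 µM FITC-peptide or free FITC for 10 min, 30 min or 2 h, washed with cold PBS and fixed in 4 % PFA. Staining was DiD (10 µM, 30 min) or Hoechst, followed by confocal imaging. Flow cytometry was run on trypsinised cells (Ex 488/Em 525 nm). Mean ± SD, n = 3.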

[1] = 10 µM FITC-labelled peptide, 2 h, flow cytometry, n = 3

Row | Compound | cellular uptake observed by confocal imaging (2 h) | adsorption to cell membrane (10 µM FITC-labelled peptide, 10 min, confocal) | cellular uptake relative to HNSS [1] [%] | fluorescence intensity of cellular uptake relative to HNG [1] [fold]
1 | O=C1OC2(c3ccc(O)cc3Oc3cc(O)ccc32)c2ccc(N=C=S)cc21 [free FITC, reference compound] | weak cellular uptake |  |  | 
2 | MAPRGFSCLLLLTGEIDLPVKRRAGGR(d)-Dmt-KF-NH2 [HNRS] | weak cellular uptake | adsorbed on the plasma membrane | 13.9 | 1.5
